Assay results collected from several papers.
Compare with care: the assays were run in different laboratories.
CDK9 with cyclin T1: Cyclin-dependent kinase 9, with cyclin T1 (CDK9, Homo sapiens, UniProt P50750)
AKT1: RAC-alpha serine/threonine-protein kinase (AKT1, Homo sapiens, UniProt P31749)
FABP4: Fatty acid-binding protein, adipocyte (FABP4, Homo sapiens, UniProt P15090)
CYP2C9: Cytochrome P450 2C9 (CYP2C9, Homo sapiens, UniProt P11712)

CN(C)C(=O)c1cc2cnc(Nc3ccc(-c4cccc5c(=O)cc(N6CCOCC6)oc45)cc3)nc2n1C1CCCC1
IC50 (CDK9 with cyclin T1; enzyme activity, inhibitor, radiometric): 0.01 µM

COc1ccc(C(=O)CC(SCc2ccc(Cl)cc2)C(=O)O)cc1 (stereo not drawn)
Ki (AKT1; ligand displacement, FP): 320 µM

CN(C)C(=O)c1cc2cnc(Nc3cccc4c(=O)cc(N5CCOCC5)oc34)nc2n1C1CCCC1
IC50 (CDK9 with cyclin T1; enzyme activity, inhibitor, radiometric): 9.57 µM

CCOc1ccc(C(=O)CC(SCc2ccc(F)cc2)C(=O)O)cc1 (stereo not drawn)
Ki (AKT1; ligand displacement, FP): 225 µM

CCCCCCCCCC(=O)O
Ki (FABP4; ligand displacement, fluorescence): 1.29 µM

COc1ccc(-c2coc3cc(O)ccc3c2=O)cc1
Ki (CYP2C9; enzyme activity, inhibitor; human, liver microsomes; 15 min): 7.12 µM

CCOc1ccc(C(=O)CC(SCc2ccc(OC)cc2)C(=O)O)cc1 (stereo not drawn)
Ki (AKT1; ligand displacement, FP): 560 µM

CN(C)C(=O)c1cc2cnc(Nc3ccc(C(=O)NCCCCCCOc4cccc5c4C(=O)N(C4CCC(=O)NC4=O)C5=O)cc3)nc2n1C1CCCC1 (stereo not drawn)
Kd (Cyclin-dependent kinase 9 (CDK9, Homo sapiens, UniProt P50750); binding, competition with immobilised ligand): < 0.2 µM

O=c1c(-c2ccc(O)cc2)coc2cc(O)ccc12
Ki (CYP2C9; enzyme activity, inhibitor; human, liver microsomes; 15 min): 7.85 µM

CCCCCCCC(=O)O
Ki (FABP4; ligand displacement, fluorescence): 13.5 µM

C[C@@H]1CNC[C@H](C)[C@@]1(O)c1ccc(-c2ccnc3[nH]cc(F)c23)cc1
IC50 (AKT1; enzyme activity, inhibitor, radiometric): 0.13 µM

CCOc1cccc(C(=O)CC(SCc2ccc(Cl)cc2)C(=O)O)c1 (stereo not drawn)
Ki (AKT1; ligand displacement, FP): 82.3 µM

CN(C)C(=O)c1cc2cnc(Nc3ccc(-c4ccc5c(=O)cc(N6CCOCC6)oc5c4)c(F)c3)nc2n1C1CCCC1
IC50 (CDK9 with cyclin T1; enzyme activity, inhibitor, radiometric): 0.00325 µM

Cc1cc(-c2ccnc3[nH]cc(F)c23)cc(F)c1[C@@]1(O)[C@H](C)CN(C(=O)CN)C[C@@H]1C
Kd (AKT1; cell-free assay, TR-FRET): 0.244 µM

O=C(O)C(F)(F)C(F)(F)C(F)(F)C(F)(F)C(F)(F)C(F)(F)C(F)(F)C(F)(F)C(F)(F)C(F)(F)C(F)(F)F
Ki (FABP4; ligand displacement, fluorescence): 0.551 µM

CCOc1ccc(C(=O)CC(SCc2ccc(Br)cc2)C(=O)O)cc1 (stereo not drawn)
Ki (AKT1; ligand displacement, FP): 279 µM

CCCCCCC(CCCCCCCCCCC(=O)O)N(C)c1ccc([N+](=O)[O-])c2nonc12 (stereo not drawn)
Kd (Sterol carrier protein 2 (Homo sapiens, UniProt P22307); binding, fluorescence): 0.31 µM

CCCCCCCCCCCCCC(=O)O
Ki (FABP4; ligand displacement, fluorescence): 0.438 µM

CCOc1ccc(C(=O)CC(SCc2ccc(Cl)cc2)C(=O)O)cc1 (stereo not drawn)
Ki (AKT1; ligand displacement, FP): 96 µM

CN(C)C(=O)c1cc2cnc(Nc3cccc(-c4cccc5c(=O)cc(N6CCOCC6)oc45)c3)nc2n1C1CCCC1
IC50 (CDK9 with cyclin T1; enzyme activity, inhibitor, radiometric): > 10 µM

CCCCCCCCCCCCC(=O)O
Ki (FABP4; ligand displacement, fluorescence): 1.32 µM

OC1(c2ccc(-c3ccnc4[nH]cc(F)c34)cc2)CNC1
IC50 (AKT1; target engagement in cells, BRET): 22.8 µM

CCOc1ccc(C(=O)CC(SCc2ccc(Cl)cc2)C(=O)OC)cc1 (stereo not drawn)
Ki (AKT1; ligand displacement, FP): 530 µM

CCCCCCC(=O)O
Ki (FABP4; ligand displacement, fluorescence): 145 µM
